Reference: ChEMBL document CHEMBL1158043, “Allergy-preventive phenolic glycosides from Populus sieboldii” (J Nat Prod, 2006)
Calls of active or inactive are those of the source. The rule behind the calls is not given here.

Assays:
[1] = test system: Platelet; assay: Inhibition of platelet aggregation in hen egg […]-sensitized ddY mouse blood after 9 days; assay type: functional, tissue-based
How it was run: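 Mice were HEL-sensitized and dosed orally at 20 mg/kg as in the blood-flow assay. On day 9, whole blood was drawn under diethyl ether anesthesia, anticoagulated with 3.8% sodium citrate and held 30 min at room temperature. Aggregation was induced with 8 µM ADP and measured by screen filtration pressure on a whole-blood aggregometer. Read-out is cohesion rate, mean ± SE, n = 5.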

[2] = test system: Mus musculus; assay: Allergy preventing effect in hen egg […]-sensitized ddY mouse assessed as inhibition blood flow decrease in tail artery at 20 mg/kg, po relative to control; assay type: functional, organism-based; parameters: dose 20 mg/kg
How it was run: (§1)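 Male ddY mice, 5 weeks old, sensitized s.c. with 50 µg HEL in complete Freund's adjuvant on day 0. Compound given orally at 20 mg/kg on days 0, 3, 6 and 9, 1 h before measurement. After 10 min prewarming at 37 °C, tail subcutaneous blood flow was read by non-contact laser Doppler for 10 min daily over 9 days without anesthesia. Values are % of each mouse's normal flow, mean ± SE, n = 5, compared with HEL-sensitized controls.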

[3] = test system: Mus musculus; assay: Allergy preventing effect in hen egg […]-sensitized ddY mouse assessed as inhibition of blood flow decrease in tail artery at 20 mg/kg, po after 5 days relative to control; assay type: functional, organism-based; parameters: dose 20 mg/kg; how it was run: as §1
[4] = test system: Mus musculus; assay: Allergy preventing effect in hen egg […]-sensitized ddY mouse assessed as inhibition of blood flow decrease in tail artery at 20 mg/kg, po after 6 days relative to control; assay type: functional, organism-based; parameters: dose 20 mg/kg; how it was run: as §1
[5] = test system: Mus musculus; assay: Allergy preventing effect in hen egg […]-sensitized ddY mouse assessed as inhibition of blood flow decrease in tail artery at 20 mg/kg, po after 7 days relative to control; assay type: functional, organism-based; parameters: dose 20 mg/kg; how it was run: as §1

Row | Structure (SMILES) | Activity [1] | Activity [2] | Activity [3] | Activity [4] | Activity [5]
1 | CC(=O)OC[C@H]1O[C@@H](Oc2cc(COC(=O)c3ccccc3)ccc2O)[C@H](O)[C@@H](O)[C@@H]1O | Active | Active | – | – | –
2 | OCc1ccccc1O[C@@H]1O[C@H](CO)[C@@H](O)[C@H](O)[C@H]1O | – | – | Active | – | –
3 | COc1cc(O[C@@H]2O[C@H](CO)[C@@H](O)[C@H](O)[C@H]2O)c2c(c1)O[C@H](c1ccc(O)cc1)CC2=O | inactive | – | – | Active | Active
4 | O=C(OCc1ccc(O)c(O[C@@H]2O[C@H](CO)[C@@H](O)[C@H](O)[C@H]2O)c1)c1ccccc1 | Active | Active | – | – | –
5 | COc1cc(O)c(C(=O)/C=C/c2ccc(O)cc2)c(O[C@@H]2O[C@H](CO)[C@@H](O)[C@H](O)[C@H]2O)c1 | Active | – | – | Active | Active
